Experimental data pooled from the literature.
Lines come from different studies, so protocols differ.
Target: Proto-oncogene tyrosine-protein kinase Src (SRC, Homo sapiens, UniProt P12931)

COC(=O)Nc1nc2ccc(C(=O)c3ccccc3)cc2[nH]1 — remaining binding (cell-free assay; competition with immobilised ligand; 10 µM): 34%
O=C(NCCCN1CCOCC1)c1ccc(Nc2ncc(Cl)c(-c3ccc(Cl)s3)n2)cc1 — remaining binding (binding; competition with immobilised ligand; 1 µM): 100%
CN(CCCC(F)(F)F)c1nccc(-c2cnn3ncccc23)n1 — remaining binding (binding; 1 µM): 100%
CNC(=O)[C@@H]1CC[C@@H](n2c(-c3ccc4cnccc4c3)nc3ccc(C(=O)NCc4cccc(C(N)=O)c4)cc32)C1 — remaining binding (binding; competition with immobilised ligand; 1 µM): 100%
CN(C(=O)c1ccccc1)c1cc(N(C)c2ccc3c(c2)CCc2ccc(C(=O)NCCN4CCOCC4)cc2C3=O)ccc1F — remaining binding (cell-free assay; competition with immobilised ligand; 1 µM): 98%
Cc1cnn2ncc(-c3ccnc(N(C)C)n3)c2c1 — remaining binding (binding; 1 µM): 100%
O=C(c1ccc(Nc2ncc(Cl)c(-c3ccc(Cl)s3)n2)cc1)N1CCC(N2CCCC2)CC1 — remaining binding (binding; competition with immobilised ligand; 1 µM): 77%
O=C(Nc1cccnn1)N1CC(C/C=C/c2cncc(Oc3ccc(C(F)(F)F)cn3)n2)C1 — remaining binding (cell-free assay; competition with immobilised ligand; 1 µM): 100%
CCN1CCN(Cc2ccc(C(=O)Nc3ccc(C)c(Oc4ccc5c(c4)CC(=O)N5)c3)cc2C(F)(F)F)CC1 — remaining binding (binding; competition with immobilised ligand; 1 µM): 78%
N[C@H]1CCN(c2nccc(-c3cnn4ncccc34)n2)C1 — remaining binding (binding; 1 µM): 88%
CCC(=N\O)/C(C)=C/c1ccc(F)cc1 — remaining binding (cell-free assay; competition with immobilised ligand; 1 µM): 91%
C=CC(=O)N1CCC(C(=O)NCC(=O)N2CCN(c3nc(-c4cnc(N)nc4C(F)F)nc(N4CCOCC4)n3)CC2)CC1 — remaining binding (binding; competition with immobilised ligand; 1 µM): 91%
Cc1c[nH]c2nccc(Oc3c(F)cc(Nc4cc(Cl)nc(N)n4)cc3F)c12 — remaining binding (cell-free assay; competition with immobilised ligand; 0.1 µM): 100%
C[C@@H]1CCN(c2nccc(-c3cnn4ncccc34)n2)C1 — remaining binding (binding; 1 µM): 92%
C[C@@H](c1cccc(C#N)c1)n1cc(Cl)cc(C(N)=O)c1=N — remaining binding (cell-free assay; competition with immobilised ligand; 1 µM): 99%
CC(C)(C)c1ccc(-c2nc(CBr)nn2-c2cccc(O)c2)cc1 — remaining binding (cell-free assay; competition with immobilised ligand; 10 µM): 79%
